# Published values from different studies.
# Lines come from different studies, so protocols differ.
# SPHK1: Sphingosine kinase 1 (SPHK1, Homo sapiens, UniProt Q9NYA1)
# SIGMAR1: Sigma non-opioid intracellular receptor 1 (SIGMAR1, Homo sapiens, UniProt Q99720)
# EHMT1: Histone-lysine N-methyltransferase EHMT1 (EHMT1, Homo sapiens, UniProt Q9H9B1)
# EDNRA: Endothelin-1 receptor (EDNRA, Homo sapiens, UniProt P25101)
# CNR1: Cannabinoid receptor 1 (CNR1, Homo sapiens, UniProt P21554)
# PDE5A: cGMP-specific 3',5'-cyclic phosphodiesterase (PDE5A, Homo sapiens, UniProt O76074)
# PARP1: Poly [ADP-ribose] polymerase 1 (PARP1, Homo sapiens, UniProt P09874)
# OPRK1: Kappa-type opioid receptor (OPRK1, Homo sapiens, UniProt P41145)
# ADORA2A: Adenosine receptor A2a (ADORA2A, Homo sapiens, UniProt P29274)
SMILES,target,test,test system,setting,inhibition [%]
[H]/N=C(\N)N1CCC[C@H]1c1nc(-c2ccc(OCC=Cc3cccc(Br)c3)c(C(F)(F)F)c2)no1,SPHK1,"enzyme activity, inhibitor, radiometric",,1 µM,12
O=C(Nc1ccc(S(=O)(=O)N2CCC(Cl)CC2)cc1)c1ccc([N+](=O)[O-])o1,SIGMAR1,"ligand displacement, radioligand",,10 µM,38
CN(C)C1CCN(CC#Cc2nn(C3CCCC3)c3nc(NCc4ccccc4)ncc23)C1 (centres unmarked),"Aurora kinase B (AURKB, Homo sapiens, UniProt Q96GD4)","enzyme activity, inhibitor, FRET",,10 µM,51
CCCCC(CC)CNC(=N)NC(=N)NCCCCCCNC(=N)NC(=N)NCC(CC)CCCC (centres unmarked),EHMT1,cell-free assay,,10 µM,-22
CC(C)CCn1c(SCC(=O)Nc2ccccc2C(F)(F)F)nc2nccnc2c1=O,SPHK1,"enzyme activity, inhibitor",,10 µM,< 20
CCN(Cc1ccccc1C(F)(F)F)C(=O)C1CCN(S(=O)(=O)c2ccc3[nH]ncc3c2)CC1,EDNRA,"ligand displacement, radioligand",,10 µM,1
O=C(O[C@@H]1Cc2c(O)cc(O)cc2O[C@@H]1c1cc(O)c(=O)c2c(O)c(O)cc([C@H]3Oc4cc(O)cc(O)c4C[C@H]3OC(=O)c3cc(O)c(O)c(O)c3)c2c1)c1cc(O)c(O)c(O)c1,EHMT1,cell-free assay,,10 µM,0
CN1CCN(CCCOc2ccc(=O)n(-c3ccc(Cl)c(Cl)c3)n2)CC1,CNR1,ligand displacement,,1 µM,27.4
CCN1C(=O)[C@@H]2Cc3c([nH]c4ccccc34)[C@H](c3ccc(OC)c(OC)c3)N2C1=O,PDE5A,"enzyme activity, inhibitor, FP",,50 µM,52
COc1cc(OC)c2c(=O)[nH]c(-c3c[nH]c4ncccc34)nc2c1,PARP1,"enzyme activity, inhibitor, ELISA",,10 µM,31
O=C(O)c1cc(O)c2c(c1)[C@H]([C@H]1c3cc(C(=O)O)cc(O)c3C(=O)c3c(O[C@@H]4O[C@H](CO)[C@@H](O)[C@H](O)[C@H]4O)cccc31)c1cccc(O[C@@H]3O[C@H](CO)[C@@H](O)[C@H](O)[C@H]3O)c1C2=O,EHMT1,cell-free assay,,10 µM,16
N#Cc1cc(Cn2c(N3CCCC3)nc3ccccc32)ccc1F,OPRK1,ligand displacement,,10 µM,-11.7
COC(=O)[C@@H]1Cc2c([nH]c3ccccc23)[C@H](c2cccnc2)N1,PDE5A,"enzyme activity, inhibitor, FP",,50 µM,72
CCCNc1nc2ccccc2n1Cc1ccc(Cl)cc1,OPRK1,ligand displacement,,10 µM,11.1
CCN1C(=O)[C@@H]2Cc3c([nH]c4ccccc34)[C@H](c3cccnc3)N2C1=O,PDE5A,"enzyme activity, inhibitor, FP",,50 µM,24
CCN1CCN(Cc2ccc(NC(=O)c3ccc(C)c(/C=C/c4cnc5[nH]ccc5c4OC)c3)cc2C(F)(F)F)CC1,"Serine/threonine-protein kinase A-Raf (ARAF, Homo sapiens, UniProt P10398)","target engagement in cells, inhibitor, chemoproteomics",A-375,5 µM,-23.9
O=C1N=C(N2CCCCN2)S/C1=C\c1ccc(F)cc1O,EDNRA,"ligand displacement, radioligand",,10 µM,< 10
CCCCCC=CCOc1ccc(-c2noc([C@@H]3CCCN3C(=N)N)n2)cc1C(F)(F)F (mixture of isomers),SPHK1,"enzyme activity, inhibitor, radiometric",,1 µM,54
O=C(c1ccc(F)cc1)N(Cc1ccccc1)C1CCCCC1,SIGMAR1,cell-free assay,,10 µM,9
CCN(CC)c1ccc(C2Nc3ccc(C(=O)c4ccccc4)cc3NC3=C2C(=O)CC(C)(C)C3)cc1 (centres unmarked),"Histamine H4 receptor (HRH4, Homo sapiens, UniProt Q9H3N8)","ligand displacement, radioligand",,10 µM,12
O=c1[nH]c(-c2c[nH]c3ncccc23)nc2ccccc12,PARP1,"enzyme activity, inhibitor, ELISA",,1 µM,7
Oc1cccc(Nc2nc(-c3ccc(F)cc3F)cs2)c1,ADORA2A,cell-free assay,,10 µM,76
O=C1NCCCc2c(O)cccc21,PARP1,"enzyme activity, inhibitor",,10 µM,43
C=CCN1C(=O)[C@H]2Cc3c([nH]c4ccccc34)[C@@H](c3ccc(Br)s3)N2C1=O,PDE5A,"enzyme activity, inhibitor, FP",,10 µM,96
Cc1cc(O)c(C=O)c2c1C(=O)Oc1c(C)c(O)c3c(c1O2)C(O)OC3=O (centres unmarked),EHMT1,cell-free assay,,10 µM,-4
COc1ccc([C@@H]2c3[nH]c4ccccc4c3C[C@H]3C(=O)N(C(C)(C)C)C(=O)N23)cc1OC,PDE5A,"enzyme activity, inhibitor, FP",,50 µM,79
O=c1c(O)cccc2cc(O)c(O)c(O)c12,EHMT1,cell-free assay,,10 µM,3
COc1ccc(-n2nc(OCCCN3CCCCC3)ccc2=O)cc1,CNR1,ligand displacement,,1 µM,43.8
c1ccc(N2CCN(CCCc3ccc4oc(-c5ccco5)nc4c3)CC2)cc1,ADORA2A,"ligand displacement, radioligand",,"10 µM, cell membranes",28
N=C(N)N1CCC[C@H]1c1nc(-c2ccc(CCC3CC3)c(C(F)(F)F)c2)no1,SPHK1,"enzyme activity, inhibitor, radiometric",,1 µM,14
CS(=O)(=O)Nc1cccc(-c2csc(NC(=O)CSc3nc4nccnc4c(=O)n3CCc3ccccc3)n2)c1,SPHK1,"enzyme activity, inhibitor",,10 µM,9
CC(C)(C)N1C(=O)[C@H]2Cc3c([nH]c4ccccc34)[C@@H](c3cccnc3)N2C1=O,PDE5A,"enzyme activity, inhibitor, FP",,50 µM,90
CCN(c1cc(C#CCN2CCOCC2)cc(C(=O)NCc2c(C)cc(C)[nH]c2=O)c1C)[C@H]1CC[C@H](N(C)CCOC)CC1,EHMT1,"enzyme activity, inhibitor",,1 µM,9
Ic1cccc2cnccc12,PARP1,"enzyme activity, inhibitor",,10 µM,19.5
CCc1ccc(CCc2ccc(-c3noc([C@@H]4CCCN4C(=N)N)n3)cc2C(F)(F)F)cc1,SPHK1,"enzyme activity, inhibitor, radiometric",,1 µM,13
O=C(CN1CCNCC1)Nc1ccc2oc(-c3ccco3)nc2c1,ADORA2A,"ligand displacement, radioligand",,"10 µM, cell membranes",8
O=C(Oc1cc(O)cc2c1C[C@@H](OC(=O)c1cc(O)c(O)c(O)c1)[C@@H](c1cc(O)c(O)c(O)c1)O2)c1cc(O)c(O)c(O)c1,EHMT1,cell-free assay,,10 µM,-4
[H]/N=C(\N)N1CCC[C@H]1c1nc(-c2ccc(OCC=Cc3ccccc3C(F)(F)F)c(C(F)(F)F)c2)no1,SPHK1,"enzyme activity, inhibitor, radiometric",,1 µM,0
COc1ccc(-c2nc3cc(CCN4CCN(c5ccccc5)CC4)ccc3o2)cc1OC,ADORA2A,"ligand displacement, radioligand",,"10 µM, cell membranes",5
COc1cc(NC(C)=O)c(Cl)cc1C(=O)Nc1nccs1,"5-hydroxytryptamine receptor 2A (HTR2A, Homo sapiens, UniProt P28223)","ligand displacement, radioligand",,10 µM,8.7
[H]/N=C(\N)N1CCC[C@H]1c1nc(-c2ccc(OCCC=Cc3ccc(C(F)(F)F)cc3)c(C(F)(F)F)c2)no1,SPHK1,"enzyme activity, inhibitor, radiometric",,1 µM,5
COc1ccc(F)cc1C(=O)NCc1ccc(-c2nn([C@@H](C)C(F)(F)F)c(N)c2C(N)=O)cc1,"Mitogen-activated protein kinase kinase kinase 3 (MAP3K3, Homo sapiens, UniProt Q99759)","target engagement in cells, inhibitor, chemoproteomics",,1 µM,-38.6
O=C(c1ccc(Cl)cc1)N(Cc1ccccc1)C1CCCCC1,ADORA2A,cell-free assay,,10 µM,9.1
COC(=O)[C@H]1Cc2c([nH]c3ccccc23)[C@H](c2ccc(OC)c(OC)c2)N1C(=O)CCl,PDE5A,"enzyme activity, inhibitor, FP",,50 µM,75
COCCOc1ccc(N2CCN(CCc3ccc4oc(-c5ccco5)nc4c3)CC2)cc1,ADORA2A,"ligand displacement, radioligand",,"10 µM, cell membranes",10
O=c1c(-c2cc(O)c(O)c(O)c2)coc2cc(O)c(O)c(O)c12,EHMT1,cell-free assay,,10 µM,0
CCCCc1ccc(CCc2ccc(-c3noc([C@@H]4CCCN4C(=N)N)n3)cc2C(F)(F)F)cc1,SPHK1,"enzyme activity, inhibitor, radiometric",,1 µM,6
